{"source": "paper PMC2849840", "about": "(Molecular pharmaceutics, 2010)", "key": {"[1]": {"assay": "Bidirectional transepithelial transport of [3H]lopinavir across MDCK-MDR1 cells", "format": "in vitro ADME", "settings": "dog, MDCK-MDR1, 37 °C; for Papp A→B at 0.5 μCi/mL: MDCK-MDR1, pH 7.4, PappA-B; for Papp B→A at 0.5 μCi/mL: MDCK-MDR1, pH 7.4, PappB-A"}, "[2]": {"tested_on": "MDCK-MDR1 cells", "format": "in vitro ADME"}, "[3]": {"tested_on": "MDCK-MDR1 cells"}, "[4]": {"tested_on": "MDCK-MDR1 cells", "assay": "Uptake of radiolabelled substrates into MDCK-MDR1 cells in DPBS with HEPES"}, "[5]": {"tested_on": "ATP production in MDCK-MDR1 cells", "assay": "ATP assay", "format": "cell-based", "settings": "20 mM HEPES in culture medium", "procedure,_shortened": "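MDCK-MDR1 cells grown in DMEM with 10% heat-inactivated calf serum at 37 °C, 5% CO2, in 96-well plates for 6–7 days to full confluence, in medium without HEPES (Set 1) or with 20 mM HEPES (Set 2). Cells lysed for […]; ATP in lysate read by luminescence kit, with protein measured by Bradford. At least triplicate; mean ± SD.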"}}, "data": [{"smiles": "Cc1cccc(C)c1OCC(=O)N[C@@H](Cc1ccccc1)[C@@H](O)C[C@H](Cc1ccccc1)NC(=O)[C@H](C(C)C)N1CCCNC1=O", "note": "[lopinavir]", "values": [{"measurement": "Papp A→B at 0.5 μCi/mL", "setting": "[1]; 25 mM HEPES in DPBS", "result": "22.8 ± 1.03", "unit": "×10⁻⁶ cm/s"}, {"measurement": "Papp A→B at 0.5 μCi/mL", "setting": "[1]; Control (0 mM HEPES) in DPBS", "result": "30.2 ± 2.56", "unit": "×10⁻⁶ cm/s"}, {"measurement": "Papp B→A at 0.5 μCi/mL", "setting": "[1]; 25 mM HEPES in DPBS", "result": "165 ± 11.1", "unit": "×10⁻⁶ cm/s"}, {"measurement": "Papp B→A at 0.5 μCi/mL", "setting": "[1]; Control (0 mM HEPES) in DPBS", "result": "148 ± 7.92", "unit": "×10⁻⁶ cm/s"}, {"measurement": "accumulation by Set 2 cells compared with Set 1 cells", "setting": "[2]; Set 2 grown with 20 mM HEPES, Set 1 without, 0, 15, 25 mM HEPES in DPBS", "result": "significantly less"}, {"measurement": "accumulation by Set 2 cells compared to Set 1 cells", "setting": "[2]; in the presence of 1 μM or 2 μM unlabelled lopinavir, DPBS with 25 mM HEPES", "result": "higher accumulation"}, {"measurement": "elevation of accumulation, Set 2 versus Set 1 cells", "setting": "[2]; in the presence of 5 μM unlabelled lopinavir, DPBS with 25 mM HEPES", "result": "not statistically different"}, {"measurement": "accumulation into cells versus control (0 mM HEPES)", "setting": "[3]", "result": "significant reduction"}]}, {"smiles": "CC(C)c1nc(CN(C)C(=O)N[C@H](C(=O)N[C@@H](Cc2ccccc2)C[C@H](O)[C@H](Cc2ccccc2)NC(=O)OCc2cncs2)C(C)C)cs1", "note": "[ritonavir]", "values": [{"measurement": "accumulation into cells versus control (0 mM HEPES)", "setting": "[3]", "result": "significant reduction"}]}, {"smiles": "N[C@@H](Cc1ccccc1)C(=O)O", "note": "[phenylalanine]", "values": [{"measurement": "change of uptake in the presence of HEPES", "setting": "[4]; 15 and 25 mM HEPES", "result": "no significant change"}]}, {"smiles": "O=S(=O)(O)CCN1CCN(CCO)CC1", "note": "[HEPES, 4-(2-hydroxyethyl)-1-piperazineethanesulfonic acid]", "values": [{"measurement": "elevation of ATP production, Set 2 compared to Set 1", "setting": "[5]", "result": 70, "unit": "%"}]}, {"smiles": "N[C@@H](CCC(=O)O)C(=O)O", "note": "[glutamic acid]", "values": [{"measurement": "elevation of uptake over the control", "setting": "[4]; 15 mM HEPES", "result": "about 30%"}, {"measurement": "elevation of uptake over the control", "setting": "[4]; 25 mM HEPES", "result": "~45", "unit": "%"}]}]}
